Measured values taken from ChEMBL document CHEMBL3525946, “Species comparison of in vivo P-glycoprotein-mediated brain efflux using mdr1a-deficient rats and mice” (Drug Metab Dispos, 2012).
One block for each compound: values may come before it.

Assays:
[1] = Total plasma concentration in wild type Crl:CF1 mouse expressing Abcb1a mutant at 6 mg/kg/day administered through continuous minipump treatment for 3 days by UPLC-MS analysis; type: ADME, organism-based; conditions: other: continuous minipump
Summary of the method: (§1)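 Subcutaneous osmotic minipump infusion for 3 days to steady state, implanted under isoflurane (rats 10 µl/h, mice 1 µl/h). Mdr1a-deficient (SD-Abcb1a knockout rats; Crl:CF1-Abcb1a mutant mice) and wild-type animals, n=3-5 per group. After decapitation, EDTA plasma and whole brain (homogenized 1:4 in 70% acetonitrile) were precipitated with internal standard. Parent and metabolites quantified by UPLC-MS. Mean ± SEM.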

[2] = Total drug level in wild type Crl:CF1 mouse brain expressing Abcb1a mutant at 6 mg/kg/day administered through continuous minipump treatment for 3 days by UPLC-MS analysis; type: ADME, organism-based; conditions: other: continuous minipump, read-out: Drug uptake; summary of the method: as §1
[3] = Total plasma concentration in mdr1a-deficient mouse at 6 mg/kg/day administered through continuous minipump treatment for 3 days by UPLC-MS analysis; type: ADME, organism-based; conditions: other: continuous minipump; summary of the method: as §1
[4] = Total plasma concentration in wild type Sprague-Dawley rat expressing Abcb1a at 9 mg/kg/day administered through continuous minipump treatment for 3 days by UPLC-MS analysis; type: ADME, organism-based; conditions: other: continuous minipump
Summary of the method: (§2)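 Drug was infused subcutaneously by osmotic minipump for 3 days to steady state, at 1 µl/h in mice and 10 µl/h in rats, with doses derived from body weight and delivery rate. Animals were decapitated. Plasma came from EDTA trunk blood spun at 5000 g for 10 min at 4 °C. Whole brain was homogenised 1:4 in 70% acetonitrile and the supernatant kept. Samples were protein-precipitated with internal standard and analysed by UPLC. n=3-5, mean ± SEM.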

[5] = Total drug level in mdr1a-deficient rat brain at 9 mg/kg/day administered through continuous minipump treatment for 3 days by UPLC-MS analysis; type: ADME, organism-based; conditions: other: continuous minipump, read-out: Drug uptake; summary of the method: as §2
[6] = Total drug level in wild type Sprague-Dawley rat brain expressing Abcb1a at 9 mg/kg/day administered through continuous minipump treatment for 3 days by UPLC-MS analysis; type: ADME, organism-based; conditions: other: continuous minipump, read-out: Drug uptake; summary of the method: as §2
[7] = Percentage unbound in Crl:NMRI(Han) mouse plasma at 1 uM after 5 hrs by equilibrium dialysis method; type: ADME, cell-free
Summary of the method: (§3)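 Equilibrium dialysis (12-14 kDa membrane) of plasma or brain homogenate from naïve male Sprague-Dawley rats or Crl:NMRI(Han) mice. Donor side spiked to 1 µM final; receiver phosphate buffer pH 7.4; 37°C for 5 h. Buffer phase quantified by LC-MS. Brain fu corrected for homogenate dilution to intact tissue. Mean of two independent determinations.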

[8] = Total drug level in mdr1a-deficient mouse brain at 6 mg/kg/day administered through continuous minipump treatment for 3 days by UPLC-MS analysis; type: ADME, organism-based; conditions: other: continuous minipump, read-out: Drug uptake; summary of the method: as §1
[9] = Total plasma concentration in mdr1a-deficient rat at 9 mg/kg/day administered through continuous minipump treatment for 3 days by UPLC-MS analysis; type: ADME, organism-based; conditions: other: continuous minipump; summary of the method: as §2
[10] = Percentage unbound in Crl:NMRI(Han) mouse brain at 1 uM after 5 hrs by equilibrium dialysis method; type: ADME, tissue-based; summary of the method: as §3
[11] = Percentage unbound in Sprague-Dawley rat plasma at 1 uM after 5 hrs by equilibrium dialysis method; type: ADME, cell-free; summary of the method: as §3
[12] = Percentage unbound in Sprague-Dawley rat brain at 1 uM after 5 hrs by equilibrium dialysis method; type: ADME, tissue-based; summary of the method: as §3
[13] = Unbound brain to plasma partition coefficient of the compound in mdr1a-deficient mouse treated with venlafaxine at 12 mg/kg/day administered through continuous minipump treatment for 3 days; type: ADME, organism-based; conditions: other: continuous minipump, read-out: K(p,uu,brain)
Summary of the method: (§4)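 Kp,uu is (Cbrain,total × fu,brain)/(Cplasma,total × fu,plasma). Total concentrations were measured at steady state after a 3-day subcutaneous minipump infusion in knockout or wild-type animals. Species-matched free fractions came from 5 h, 37°C equilibrium dialysis at 1 µM in naïve plasma and brain homogenate.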

[14] = Total plasma concentration in mdr1a-deficient rat treated with venlafaxine at 9 mg/kg/day administered through continuous minipump treatment for 3 days by UPLC-MS analysis; type: ADME, organism-based; conditions: other: continuous minipump; summary of the method: as §1
[15] = Total drug level in wild type Crl:CF1 mouse brain expressing Abcb1a mutant treated with venlafaxine at 12 mg/kg/day administered through continuous minipump treatment for 3 days by UPLC-MS analysis; type: ADME, organism-based; conditions: other: continuous minipump, read-out: Drug uptake; summary of the method: as §1
[16] = Total drug level in mdr1a-deficient mouse brain treated with venlafaxine at 12 mg/kg/day administered through continuous minipump treatment for 3 days by UPLC-MS analysis; type: ADME, organism-based; conditions: other: continuous minipump, read-out: Drug uptake; summary of the method: as §1
[17] = Unbound brain to plasma partition coefficient of the compound in wild type Crl:CF1 mouse expressing Abcb1a mutant treated with venlafaxine at 12 mg/kg/day administered through continuous minipump treatment for 3 days; type: ADME, organism-based; conditions: other: continuous minipump, read-out: K(p,uu,brain); summary of the method: as §4
[18] = Total drug level in wild type Sprague-Dawley rat brain expressing Abcb1a treated with venlafaxine at 9 mg/kg/day administered through continuous minipump treatment for 3 days by UPLC-MS analysis; type: ADME, organism-based; conditions: other: continuous minipump, read-out: Drug uptake; summary of the method: as §1
[19] = Total brain to plasma partition coefficient of the compound in mdr1a-deficient mouse treated with venlafaxine at 12 mg/kg/day administered through continuous minipump treatment for 3 days; type: ADME, organism-based; conditions: other: continuous minipump
Summary of the method: (§5)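 Kp is total brain concentration divided by total plasma concentration at steady state. Measured after a 3-day subcutaneous osmotic minipump infusion in mdr1a-deficient or wild-type rats or mice, n=3-5. Concentrations determined by UPLC-MS in plasma and in whole-brain homogenate (70% acetonitrile). Mean ± SEM.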

[20] = Unbound brain to plasma partition coefficient of the compound in wild type Sprague-Dawley rat expressing Abcb1a treated with venlafaxine at 9 mg/kg/day administered through continuous minipump treatment for 3 days; type: ADME, organism-based; conditions: other: continuous minipump, read-out: K(p,uu,brain); summary of the method: as §4
[21] = Total brain to plasma partition coefficient of the compound in wild type Crl:CF1 mouse expressing Abcb1a mutant treated with venlafaxine at 12 mg/kg/day administered through continuous minipump treatment for 3 days; type: ADME, organism-based; conditions: other: continuous minipump; summary of the method: as §5
[22] = Unbound brain to plasma partition coefficient of the compound in mdr1a-deficient Sprague-Dawley rat treated with venlafaxine at 9 mg/kg/day administered through continuous minipump treatment for 3 days; type: ADME, organism-based; conditions: other: continuous minipump, read-out: K(p,uu,brain); summary of the method: as §4
[23] = Total plasma concentration in wild type Crl:CF1 mouse expressing Abcb1a mutant treated with venlafaxine at 12 mg/kg/day administered through continuous minipump treatment for 3 days by UPLC-MS analysis; type: ADME, organism-based; conditions: other: continuous minipump; summary of the method: as §1
[24] = Total plasma concentration in wild type Sprague-Dawley rat expressing Abcb1a treated with venlafaxine at 9 mg/kg/day administered through continuous minipump treatment for 3 days by UPLC-MS analysis; type: ADME, organism-based; conditions: other: continuous minipump; summary of the method: as §1
[25] = Total brain to plasma partition coefficient of the compound in wild type Sprague-Dawley rat expressing Abcb1a treated with venlafaxine at 9 mg/kg/day administered through continuous minipump treatment for 3 days; type: ADME, organism-based; conditions: brain and plasma, other: continuous minipump; summary of the method: as §5
[26] = Total brain to plasma partition coefficient of the compound in mdr1a-deficient rat treated with venlafaxine at 9 mg/kg/day administered through continuous minipump treatment for 3 days; type: ADME, organism-based; conditions: brain and plasma, other: continuous minipump; summary of the method: as §5
[27] = Total plasma concentration in mdr1a-deficient mouse treated with venlafaxine at 12 mg/kg/day administered through continuous minipump treatment for 3 days by UPLC-MS analysis; type: ADME, organism-based; conditions: other: continuous minipump; summary of the method: as §1
[28] = Total drug level in mdr1a-deficient rat brain treated with venlafaxine at 9 mg/kg/day administered through continuous minipump treatment for 3 days by UPLC-MS analysis; type: ADME, organism-based; conditions: other: continuous minipump, read-out: Drug uptake; summary of the method: as §1

concentration at 72 h [1]: 8.8 ng/mL | concentration at 72 h [2]: 191 ng/g | concentration at 72 h [3]: 8.2 ng/mL | concentration at 72 h [4]: 27 ng/mL | concentration at 72 h [5]: 1200 ng/g | concentration at 72 h [6]: 265 ng/g | fraction unbound at 5 h, 1 µM [7]: 0.32 | concentration at 72 h [8]: 361 ng/g | concentration at 72 h [9]: 35 ng/mL | fraction unbound at 5 h, 1 µM [10]: 0.035 | fraction unbound at 5 h, 1 µM [11]: 0.5 | fraction unbound at 5 h, 1 µM [12]: 0.031
SMILES: Br.CN(C)CCCC1(c2ccc(F)cc2)OCc2cc(C#N)ccc21 (configuration not stated) [CITALOPRAM HYDROBROMIDE]

Kp uu at 72 h [13]: 2.4 | concentration at 72 h [14]: 11 ng/mL | concentration at 72 h [15]: 10 ng/g | concentration at 72 h [16]: 40 ng/g | Kp uu at 72 h [17]: 0.8 | concentration at 72 h [18]: 4.4 ng/g | Kp at 72 h [19]: 5.7 | Kp uu at 72 h [20]: 0.38 | Kp at 72 h [21]: 1.8 | Kp uu at 72 h [22]: 1.2 | concentration at 72 h [23]: 5.7 ng/mL | concentration at 72 h [24]: 4.5 ng/mL | Kp at 72 h [25]: 1 | fraction unbound at 5 h, 1 µM [7]: > 0.99 | Kp at 72 h [26]: 3.3 | fraction unbound at 5 h, 1 µM [10]: 0.45 | fraction unbound at 5 h, 1 µM [11]: 0.89 | fraction unbound at 5 h, 1 µM [12]: 0.35 | concentration at 72 h [27]: 7.5 ng/mL | concentration at 72 h [28]: 33 ng/g
SMILES: CN(C)CC(c1ccc(O)cc1)C1(O)CCCCC1 (configuration not stated) [DESVENLAFAXINE]
